Experimental data published in publication PMC5665024 (Chemical research in toxicology, 2017).
Values after ≈ are worked out from the molar mass of the structure shown. Like-named read-outs stand apart in the source and are kept apart here.

How the values were obtained:
GM12878 cells = assay: MTS assay of cell proliferation, GM12878; format: cell-based, human; details: Homo sapiens, 24 h, GM12878, 24 h incubation
Summary of the method: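 Lymphoblasts grown in RPMI 1640 with 15% FBS at 37 °C and 5% CO2. Plated at 5 × 10^3 per well, grown 24 h, then exposed 24 or 72 h to test compound alone or with 10 μM lignan inhibitor added. DMSO 0.2% final; vehicle controls. MTS/PMS in PBS pH 7.2 for 4 h at 37 °C; A492; cell-free background. Triplicate; normalized absorbance fitted for IC50 with 95% CI.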

pol β binding to DNA = pol β binding to DNA (Homo sapiens, UniProt P06746); assay: Polymerase–DNA interaction, electrophoretic mobility shift assay, pol β; details: for inhibition of DNA binding to polymerase (EMSA): honokiol up to 200 μM, polymerase in excess of DNA
pol β = pol β (Homo sapiens, UniProt P06746); assay: Presteady-state burst kinetics; format: biochemical; details: modeling with a noncompetitive inhibition scheme (Figure S10)
[1] = Solubility limit of honokiol in polymerase buffer; format: physicochemical
[2] = tested on: HL60 promyelocytic leukemia cells; details: mice xenografted with HL60 promyelocytic leukemia cells; cited from earlier work
rats = details: dose of 100 mg/kg; cited from earlier work
UACC903 cells = assay: MTS assay of cell proliferation, UACC903; format: cell-based, human; details: for IC50: Homo sapiens; for −log(IC50) (95% CI): tested compound alone
Summary of the method: (§1)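 Cells grown in DMEM with 10% FBS at 37 °C and 5% CO2. Plated at 5 × 10^3 per well, grown 24 h, then exposed 24 or 72 h to test compound alone or in pairs: 10 μM bleomycin-type or 250 μM alkylating agent added to the lignan, or 10 μM lignan added to either. DMSO 0.2% final; vehicle controls. MTS/PMS for 4 h; A492; cell-free background. Triplicate; IC50 fit, 95% CI.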

A549 cells = assay: MTS assay of cell proliferation, A549; format: cell-based, human; details: A549, 24 h
Summary of the method: as §1

pol η binding to DNA = target: T1, pol η binding to DNA (Homo sapiens, UniProt Q9Y253); assay: Polymerase–DNA interaction, electrophoretic mobility shift assay, pol η; details: native PAGE
T1 sequence (Q9Y253 1-713): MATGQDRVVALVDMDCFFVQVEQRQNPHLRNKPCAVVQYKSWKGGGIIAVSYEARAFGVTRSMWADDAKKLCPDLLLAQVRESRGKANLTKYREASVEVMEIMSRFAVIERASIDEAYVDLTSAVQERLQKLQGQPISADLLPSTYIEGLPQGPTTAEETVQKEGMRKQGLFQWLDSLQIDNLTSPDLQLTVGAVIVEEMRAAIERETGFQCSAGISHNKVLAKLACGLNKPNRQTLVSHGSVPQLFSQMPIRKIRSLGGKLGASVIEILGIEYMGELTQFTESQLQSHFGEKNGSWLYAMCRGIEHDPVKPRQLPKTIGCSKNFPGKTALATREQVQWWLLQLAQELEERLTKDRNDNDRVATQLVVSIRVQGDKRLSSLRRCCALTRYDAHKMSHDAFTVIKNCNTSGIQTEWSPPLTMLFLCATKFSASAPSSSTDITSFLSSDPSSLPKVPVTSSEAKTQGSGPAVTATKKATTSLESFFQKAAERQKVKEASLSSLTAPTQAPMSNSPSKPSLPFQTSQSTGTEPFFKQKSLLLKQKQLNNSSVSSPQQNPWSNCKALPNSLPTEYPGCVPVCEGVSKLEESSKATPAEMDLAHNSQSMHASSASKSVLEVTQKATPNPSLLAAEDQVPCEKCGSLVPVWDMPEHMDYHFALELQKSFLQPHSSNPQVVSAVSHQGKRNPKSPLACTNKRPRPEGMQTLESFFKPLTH

MCF7 cells = assay: MTS assay of cell proliferation, MCF7; format: cell-based, human; details: for IC50: Homo sapiens; for −log(IC50) (95% CI): tested compound alone
Summary of the method: as §1

[3] = target: T2, human DNA polymerase η (pol η) (Homo sapiens, UniProt Q9Y253); assay: Steady-state primer extension assay, pol η; format: biochemical
T2 sequence (Q9Y253 1-713): T1 sequence (Q9Y253 1-713)

[4] = cited from earlier work
PANC1 cells = assay: MTS assay of cell proliferation, PANC1; format: cell-based, human; details: for IC50: Homo sapiens; for −log(IC50) (95% CI): tested compound alone
Summary of the method: as §1

[5] = target: DNA polymerase I from E. coli (Klenow fragment), Kf(exo-) (Escherichia coli, UniProt P00582, D355A/E357A); assay: Steady-state primer extension assay, Kf; format: biochemical
KF(exo-) binding to DNA = KF(exo-) binding to DNA (Escherichia coli, UniProt P00582, D355A/E357A); assay: Polymerase–DNA interaction, electrophoretic mobility shift assay, KF; design: species or system E. coli; details: native PAGE
[6] = eq 3, factor on Km/Ki, 95% confidence limits
[7] = eq 3, residual catalysis with HNL bound, 95% confidence limits

**Q.** For C=CCc1ccc(O)c(-c2ccc(O)c(CC=C)c2)c1 [HNL, 2-(4-hydroxy-3-prop-2-enyl-phenyl)-4-prop-2-enyl-phenol], which EC50 (GM12878 cells; another study) is on record?
**A.** > 100 µM

**Q.** And the EC50 (GM12878 cells; one study)?
**A.** > 1000 µM

**Q.** And the Ki (pol β binding to DNA)?
**A.** > 500 µM

**Q.** And the “inhibition of DNA binding to polymerase (EMSA)” value (“inhibition of DNA binding” for short) (pol β binding to DNA; listed as Honokiol)?
**A.** does not inhibit DNA binding

**Q.** And the “inhibition of DNA binding” value (pol β binding to DNA; listed as honokiol)?
**A.** did not inhibit the binding of the DNA to the polymerase

**Q.** And the “honokiol off rate constant” value (pol β)?
**A.** 0.16 s⁻¹

**Q.** And the solubility [1]?
**A.** 200 µM (≈ 53.3 µg/mL)

**Q.** And the “prolonging life in xenografted mice” value [2]?
**A.** effective in prolonging life

**Q.** And the “toxicity and side effects in rats” value (rats)?
**A.** nontoxic with no side effects

**Q.** And the IC50 (UACC903 cells; UACC-903, 24 h, read-out: −log(IC50) (95% CI), UACC903, 24 h, tested compound alone (converted))?
**A.** 25.1 µM

**Q.** And the IC50 (UACC903 cells; UACC-903, 72 h, read-out: −log(IC50) (95% CI), UACC903, 72 h, tested compound alone (converted))?
**A.** 15.8 µM

**Q.** What about the “−log(IC50) (95% CI)” value (UACC903 cells; UACC903, 24 h) of the same compound?
**A.** 4.6 (4.47, 4.8)

**Q.** What about the “−log(IC50) (95% CI)” value (UACC903 cells; UACC903, 72 h) of the same compound?
**A.** 4.8 (4.65, 4.9)

**Q.** What about the “−log(IC50) (95% CI)” value (A549 cells; tested compound alone) of the same compound?
**A.** 4.6 (4.5, 4.8)

**Q.** And the IC50 (A549 cells; Homo sapiens, read-out: −log(IC50) (95% CI), A549, 24 h, tested compound alone (converted))?
**A.** 25.1 µM

**Q.** What about the “inhibition of DNA binding” value (pol η binding to DNA) of the same compound?
**A.** does not inhibit DNA binding

**Q.** What about the IC50 (MCF7 cells; MCF7, 24 h, read-out: −log(IC50) (95% CI), MCF7, 24 h, tested compound alone (converted)) of the same compound?
**A.** 20 µM

**Q.** What about the IC50 (MCF7 cells; MCF7, 72 h, read-out: −log(IC50) (95% CI), MCF7, 72 h, tested compound alone (converted)) of the same compound?
**A.** 15.8 µM

**Q.** What about the “−log(IC50) (95% CI)” value (MCF7 cells; MCF7, 24 h) of the same compound?
**A.** 4.8 (4.7, 4.8)

**Q.** What about the “−log(IC50) (95% CI)” value (MCF7 cells; MCF7, 72 h) of the same compound?
**A.** 4.9 (4.8, 5.0)

**Q.** And the IC50 [3]?
**A.** 10 µM

**Q.** What about the Ki [3] of the same compound?
**A.** 20 µM

**Q.** And the α [3, 6]?
**A.** 0.49 (0.12, 0.85)

**Q.** And the β [3, 7]?
**A.** 0.03 (–0.10, 0.15)

**Q.** What about the “inhibition mechanism versus dCTP” value ([3]; steady-state kinetic analysis) of the same compound?
**A.** linear mixed-type noncompetitive

**Q.** What about the “crossing of blood–brain and blood–cerebrospinal fluid barriers” value [4] of the same compound?
**A.** crosses the blood–brain and blood–cerebrospinal fluid barriers

**Q.** And the IC50 (PANC1 cells; PANC-1, 24 h, read-out: −log(IC50) (95% CI), PANC1, 24 h, tested compound alone (converted))?
**A.** 20 µM

**Q.** What about the IC50 (PANC1 cells; PANC-1, 72 h, read-out: −log(IC50) (95% CI), PANC1, 72 h, tested compound alone (converted)) of the same compound?
**A.** 7.94 µM

**Q.** And the “−log(IC50) (95% CI)” value (PANC1 cells; PANC1, 24 h)?
**A.** 4.6 (4.5, 4.8)

**Q.** And the “−log(IC50) (95% CI)” value (PANC1 cells; PANC1, 72 h)?
**A.** 4.8 (4.7, 4.9)

**Q.** And the IC50 [5]?
**A.** 80 µM

**Q.** What about the Ki [5] of the same compound?
**A.** 26 µM

**Q.** And the α [5, 6]?
**A.** 0.48 (0.23, 0.74)

**Q.** What about the β [5, 7] of the same compound?
**A.** 0.16 (0.09, 0.23)

**Q.** What about the “inhibition mechanism versus dCTP” value ([5]; steady-state kinetic analysis) of the same compound?
**A.** mixed-type noncompetitive

**Q.** And the “inhibition of DNA binding” value (KF(exo-) binding to DNA)?
**A.** does not inhibit DNA binding
